Source: ChEMBL document CHEMBL1275408, “A chemical genomic screen in Saccharomyces cerevisiae reveals a role for diphthamidation of translation elongation factor 2 in inhibition of protein synthesis by sordarin” (2008)
Active and inactive are the calls of the source. No cut-off for these calls is given here.

Legend:
Saccharomyces cerevisiae [1] = assay: Antifungal activity against Saccharomyces cerevisiae BY4741 harboring HEM14 YER014W mutant gene assessed as reduction in fungal growth at 2 ng/ml by spectrophotometry; type: functional, organism-based
Procedure, shortened: (§1)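 Haploid BY4741 KanMX4 deletion strains pre-grown in YPD with G418 (150 mg/liter) for 3 days at 28°C. They were then pin-replicated into liquid SC with sordarin derivative GM193663 at 2 ng/ml, or without drug. Plates were incubated at 28°C and OD595 read every 24 h for 5 days. Growth was scored against wild type on the same plate and against the drug-free mutant. Hits were retested at least in duplicate.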

Saccharomyces cerevisiae [2] = assay: Antifungal activity against Saccharomyces cerevisiae BY4741 harboring SPS1 YDR523C mutant gene assessed as reduction in fungal growth at 2 ng/ml by spectrophotometry; type: functional, organism-based
Procedure, shortened: (§2)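 Deletion strains (BY4741 background) pre-grown 3 days at 28°C in YPD + G418 (150 mg/liter), then pin-replicated into SC liquid containing 2 ng/ml GM193663 or no drug. 28°C, OD595 every 24 h over 5 days; growth scored against wild type on same plate and against drug-free mutant control; hits retested at least in duplicate at 2 ng/ml.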

Saccharomyces cerevisiae [3] = assay: Antifungal activity against Saccharomyces cerevisiae BY4741 harboring SSQ1 YLR369W mutant gene assessed as reduction in fungal growth at 2 ng/ml by spectrophotometry; type: functional, organism-based; procedure, shortened: as §2
Saccharomyces cerevisiae [4] = assay: Antifungal activity against Saccharomyces cerevisiae BY4741 harboring MRPL3 YMR024W mutant gene by spectrophotometry; type: functional
Procedure, shortened: (§3)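 Haploid MATa BY4741 KanMX4 deletion strains pinned from frozen stocks into YPD + G418 (150 mg/liter), grown 3 days at 28°C to confluence, then pin-replicated into SC liquid with no drug or sordarin derivative GM193663 (2 ng/ml sensitivity; 62.5 ng/ml resistance). 28°C, OD595 read every 24 h for 5 days; growth scored relative to wild type on same plate and to untreated mutant.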

Saccharomyces cerevisiae [5] = assay: Antifungal activity against Saccharomyces cerevisiae BY4741 harboring RAD28 YDR030C mutant gene by spectrophotometry; type: functional; procedure, shortened: as §3
Saccharomyces cerevisiae [6] = assay: Antifungal activity against Saccharomyces cerevisiae BY4741 harboring ATP1 YBL099W mutant gene assessed as reduction in fungal growth at 2 ng/ml by spectrophotometry; type: functional, organism-based; procedure, shortened: as §1
Saccharomyces cerevisiae [7] = assay: Antifungal activity against Saccharomyces cerevisiae BY4741 harboring QRI5 YLR204W mutant gene by spectrophotometry; type: functional; procedure, shortened: as §3
Saccharomyces cerevisiae [8] = assay: Antifungal activity against Saccharomyces cerevisiae BY4741 harboring deletion mutation in dph2 gene at 100 ng/ml by plate assay; type: functional, organism-based
Procedure, shortened: (§4)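 Spot test on solid SC glucose plates with or without 100 ng/ml sordarin. Drops of 10^5 cells plus 10-fold serial dilutions of each dph deletion strain were spotted alongside the parental strain. Plates were incubated at 28°C for 6 days and imaged every 24 h.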

Saccharomyces cerevisiae [9] = assay: Antifungal activity against Saccharomyces cerevisiae BY4741 harboring ADY3 YDL239C mutant gene by spectrophotometry; type: functional
Procedure, shortened: (§5)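 Screen of BY4741 KanMX4 deletion strains pre-grown 3 days at 28°C in YPD with G418 (150 mg/liter), then pinned into liquid SC containing GM193663. The sensitivity screen used 2 ng/ml; the resistance screen used 62.5 ng/ml, with validation at 62.5, 125 and 500 ng/ml. OD595 was read every 24 h over 5 days at 28°C. Growth was scored relative to wild type and to drug-free controls. Retests were at least in duplicate.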

Saccharomyces cerevisiae [10] = assay: Antifungal activity against Saccharomyces cerevisiae BY4741 harboring deletion mutation in dph4 gene at 300 to 500 ng/ml after 24 hrs by liquid growth assay; type: functional
Saccharomyces cerevisiae [11] = assay: Antifungal activity against Saccharomyces cerevisiae BY4741 harboring BEM2 YER155C mutant gene by spectrophotometry; type: functional; procedure, shortened: as §5
Saccharomyces cerevisiae [12] = assay: Antifungal activity against Saccharomyces cerevisiae BY4741 harboring deletion mutation in dph5 gene at 300 to 500 ng/ml after 24 hrs by liquid growth assay; type: functional
Saccharomyces cerevisiae [13] = assay: Antifungal activity against Saccharomyces cerevisiae BY4741 harboring DHH1 YDL160C mutant gene by spectrophotometry; type: functional; procedure, shortened: as §5
Saccharomyces cerevisiae [14] = assay: Antifungal activity against Saccharomyces cerevisiae BY4741 harboring RBS1 YDL189W mutant gene by spectrophotometry; type: functional; procedure, shortened: as §3
Saccharomyces cerevisiae [15] = assay: Antifungal activity against Saccharomyces cerevisiae BY4741 harboring KTR7 YIL085C mutant gene by spectrophotometry; type: functional; procedure, shortened: as §5
Saccharomyces cerevisiae [16] = assay: Antifungal activity against Saccharomyces cerevisiae BY4741 harboring ADE4 YMR300C mutant gene by spectrophotometry; type: functional; procedure, shortened: as §5
Saccharomyces cerevisiae [17] = assay: Antifungal activity against Saccharomyces cerevisiae BY4741 harboring THI20 YOL055C mutant gene by spectrophotometry; type: functional; procedure, shortened: as §3
Saccharomyces cerevisiae [18] = assay: Antifungal activity against Saccharomyces cerevisiae BY4741 harboring RMD9 YGL107C mutant gene by spectrophotometry; type: functional; procedure, shortened: as §3
Saccharomyces cerevisiae [19] = assay: Antifungal activity against Saccharomyces cerevisiae BY4741 harboring YDR020C mutation in unknown gene by spectrophotometry; type: functional; procedure, shortened: as §3
Saccharomyces cerevisiae [20] = assay: Antifungal activity against Saccharomyces cerevisiae BY4741 harboring FYV1 YDR024W mutant gene by spectrophotometry; type: functional; procedure, shortened: as §5
Saccharomyces cerevisiae [21] = assay: Antifungal activity against Saccharomyces cerevisiae BY4741 harboring ATP12 YJL180C mutant gene assessed as reduction in fungal growth at 2 ng/ml by spectrophotometry; type: functional, organism-based; procedure, shortened: as §1
Saccharomyces cerevisiae [22] = assay: Antifungal activity against Saccharomyces cerevisiae BY4741 harboring YBR099C mutation by spectrophotometry; type: functional; procedure, shortened: as §3
Saccharomyces cerevisiae [23] = assay: Antifungal activity against Saccharomyces cerevisiae BY4741 harboring MRPL11 YDL202W mutant gene by spectrophotometry; type: functional; procedure, shortened: as §3
Saccharomyces cerevisiae [24] = assay: Antifungal activity against Saccharomyces cerevisiae BY4741 harboring deletion mutation in dph1 gene at 300 to 500 ng/ml after 24 hrs by liquid growth assay; type: functional
Saccharomyces cerevisiae [25] = assay: Antifungal activity against Saccharomyces cerevisiae BY4741 harboring MIP6 YHR015W mutant gene by spectrophotometry; type: functional; procedure, shortened: as §5
Saccharomyces cerevisiae [26] = assay: Antifungal activity against Saccharomyces cerevisiae BY4741 harboring deletion mutation in dph3 gene at 100 ng/ml by plate assay; type: functional, organism-based; procedure, shortened: as §4
Saccharomyces cerevisiae [27] = assay: Antifungal activity against Saccharomyces cerevisiae BY4741 harboring YLR125W mutation in unknown gene by spectrophotometry; type: functional
Procedure, shortened: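 Deletion strains from the nonessential haploid MATa BY4741 collection (KanMX4 replacement) were grown in YPD with G418 at 28°C for 3 days, then pinned into liquid SC with or without sordarin derivative GM193663 (2 ng/ml for sensitivity, 62.5 ng/ml for resistance). Cultures were kept at 28°C and read at OD595 every 24 h for 5 days. Growth was scored against wild type on the same plate and against the drug-free control. Hits were retested at least in duplicate.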

Saccharomyces cerevisiae [28] = assay: Antifungal activity against Saccharomyces cerevisiae BY4741 harboring YBR255W mutation in unknown gene by spectrophotometry; type: functional; procedure, shortened: as §3
Saccharomyces cerevisiae [29] = assay: Antifungal activity against Saccharomyces cerevisiae BY4741 harboring PRE9 YGR135W mutant gene by spectrophotometry; type: functional; procedure, shortened: as §3
Saccharomyces cerevisiae [30] = assay: Antifungal activity against Saccharomyces cerevisiae BY4741 harboring GRR1 YJR090C mutant gene by spectrophotometry; type: functional; procedure, shortened: as §5
Saccharomyces cerevisiae [31] = assay: Antifungal activity against Saccharomyces cerevisiae BY4741 harboring MRP21 YBL090W mutant gene by spectrophotometry; type: functional; procedure, shortened: as §5
Saccharomyces cerevisiae [32] = assay: Antifungal activity against Saccharomyces cerevisiae BY4741 harboring DOC1 YGL240W mutant gene by spectrophotometry; type: functional; procedure, shortened: as §5

Q: With CO[C@H]1[C@@H](O)[C@H](O)[C@H](OC[C@@]23C[C@@H]4[C@H](C)CC[C@H]4[C@@]4(C=O)CC2C=C(C(C)C)[C@@]34C(=O)O)O[C@@H]1C [SORDARIN] as the compound, how does the Activity (Saccharomyces cerevisiae [1]) read?
A: Its Activity is “Active”.

Q: And the Activity (Saccharomyces cerevisiae [2])?
A: Its Activity is “Active”.

Q: And the Activity (Saccharomyces cerevisiae [3])?
A: The Activity was “Active”.

Q: And the MIC (Saccharomyces cerevisiae [4])?
A: The MIC was greater than 0.125 µg/mL.

Q: What about the MIC (Saccharomyces cerevisiae [5]) of the same compound?
A: The MIC was greater than 0.5 µg/mL.

Q: And the Activity (Saccharomyces cerevisiae [6])?
A: The Activity was “Active”.

Q: What about the MIC (Saccharomyces cerevisiae [7]) of the same compound?
A: The MIC was greater than 0.125 µg/mL.

Q: And the MIC (Saccharomyces cerevisiae [8])?
A: The MIC was “inactive”.

Q: What about the MIC (Saccharomyces cerevisiae [9]) of the same compound?
A: The MIC was greater than 0.0625 µg/mL.

Q: And the Activity (Saccharomyces cerevisiae [10])?
A: The Activity was 50%.

Q: And the MIC (Saccharomyces cerevisiae [11])?
A: Its MIC is greater than 0.5 µg/mL.

Q: And the Activity (Saccharomyces cerevisiae [12])?
A: The Activity was 50%.

Q: What about the MIC (Saccharomyces cerevisiae [13]) of the same compound?
A: Its MIC is greater than 0.125 µg/mL.

Q: And the MIC (Saccharomyces cerevisiae [14])?
A: Its MIC is greater than 0.5 µg/mL.

Q: What about the MIC (Saccharomyces cerevisiae [15]) of the same compound?
A: Its MIC is greater than 0.5 µg/mL.

Q: What about the MIC (Saccharomyces cerevisiae [16]) of the same compound?
A: Its MIC is greater than 0.5 µg/mL.

Q: And the MIC (Saccharomyces cerevisiae [17])?
A: The MIC was greater than 0.5 µg/mL.

Q: And the MIC (Saccharomyces cerevisiae [18])?
A: Its MIC is greater than 0.125 µg/mL.

Q: And the MIC (Saccharomyces cerevisiae [19])?
A: Its MIC is greater than 0.5 µg/mL.

Q: And the MIC (Saccharomyces cerevisiae [20])?
A: The MIC was greater than 0.5 µg/mL.

Q: What about the Activity (Saccharomyces cerevisiae [21]) of the same compound?
A: The Activity was “Active”.

Q: What about the MIC (Saccharomyces cerevisiae [22]) of the same compound?
A: Its MIC is greater than 0.5 µg/mL.

Q: What about the MIC (Saccharomyces cerevisiae [23]) of the same compound?
A: Its MIC is greater than 0.0625 µg/mL.

Q: What about the Activity (Saccharomyces cerevisiae [24]) of the same compound?
A: Its Activity is 50%.

Q: What about the MIC (Saccharomyces cerevisiae [25]) of the same compound?
A: The MIC was greater than 0.5 µg/mL.

Q: And the MIC (Saccharomyces cerevisiae [26])?
A: Its MIC is “inactive”.

Q: And the MIC (Saccharomyces cerevisiae [27])?
A: The MIC was greater than 0.125 µg/mL.

Q: What about the MIC (Saccharomyces cerevisiae [28]) of the same compound?
A: Its MIC is greater than 0.5 µg/mL.

Q: What about the MIC (Saccharomyces cerevisiae [29]) of the same compound?
A: Its MIC is greater than 0.5 µg/mL.

Q: And the MIC (Saccharomyces cerevisiae [30])?
A: The MIC was greater than 0.5 µg/mL.

Q: And the MIC (Saccharomyces cerevisiae [31])?
A: The MIC was greater than 0.5 µg/mL.

Q: And the MIC (Saccharomyces cerevisiae [32])?
A: The MIC was greater than 0.5 µg/mL.
